Data set [1] deals with Mycobacterium tuberculosis. The data set can be described thus: Antimycobacterial activity against multi-drug resistant Mycobacterium tuberculosis Praha 4 after 14 days. Conditions: Praha 4, 336 h.
Data set [2] has as its system Mycobacterium tuberculosis. The data set can be described thus: Antimycobacterial activity against multi-drug resistant Mycobacterium tuberculosis Praha 4 after 21 days. The class given is functional. Conditions: Praha 4, 504 h. The method, boiled down:
(§1)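 M. tuberculosis strains (H37Rv and clinical MDR/XDR isolates) tested by microdilution in Šula's semisynthetic medium. Compounds were dissolved in DMSO and tested at 32 to 0.03 µM in twofold steps. Inoculum was a 1.0 McFarland suspension diluted 10-3. Plates were incubated at 37 °C and read at 14 and 21 days.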

A short description of data set [3]: Selectivity index, ratio of IC50 for human HepG2 cells to MIC>99 for antimycobacterial activity against multi-drug resistant Mycobacterium tuberculosis 7357/1998 after 21 days. Conditions: read-out: Selectivity Index. The class given is toxicity. The essentials: (§2)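 SI from HepG2 IC50 and M. tuberculosis MIC. HepG2 cells: DMEM + 10% FBS + 1 mM pyruvate, 10,000/well, 48 h treatment, 0.1% DMSO and 10% SDS controls, MTS absorbance at 490 nm.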

The nature of data set [4]: Selectivity index, ratio of IC50 for human HepG2 cells to MIC>99 for antimycobacterial activity against multi-drug resistant Mycobacterium tuberculosis Praha 1 after 21 days. The class given is toxicity. Conditions: read-out: Selectivity Index. The method, boiled down:
as §2

Data set [5] in a line: Selectivity index, ratio of IC50 for human A431 cells to MIC>99 for antimycobacterial activity against multi-drug resistant Mycobacterium tuberculosis Praha 1 after 21 days. The class given is toxicity. The conditions noted are these: read-out: Selectivity Index.
For data set [6], the system named is Mycobacterium tuberculosis. In words: Antimycobacterial activity against multi-drug resistant Mycobacterium tuberculosis 8666/2010 after 14 days. Conditions: 8666/2010, 336 h. It counts as functional. The method, boiled down:
as §1

A short description of data set [7]: Selectivity index, ratio of IC50 for human A431 cells to MIC>99 for antimycobacterial activity against multi-drug resistant Mycobacterium tuberculosis 234/2005 after 21 days. It counts as toxicity. Conditions: read-out: Selectivity Index.
Data set [8] concerns Mycobacterium tuberculosis. The data set can be described thus: Antimycobacterial activity against multi-drug resistant Mycobacterium tuberculosis Praha 1 after 21 days. It counts as functional. The conditions noted are these: Praha 1, 504 h. The essentials: as §1
The nature of data set [9]: Selectivity index, ratio of IC50 for human HepG2 cells to MIC>99 for antimycobacterial activity against multi-drug resistant Mycobacterium tuberculosis 9449/2007 after 21 days. It counts as toxicity. The conditions noted are these: read-out: Selectivity Index. The essentials:
as §2

The subject of data set [10] is Mycobacterium tuberculosis. In words: Antimycobacterial activity against multi-drug resistant Mycobacterium tuberculosis Praha 1 after 14 days. The class given is functional. The conditions noted are these: Praha 1, 336 h. The method, boiled down: as §1
Data set [11] is described as follows: Selectivity index, ratio of IC50 for human HepG2 cells to MIC>99 for antimycobacterial activity against multi-drug resistant Mycobacterium tuberculosis Praha 4 after 14 days. It counts as toxicity. The conditions noted are these: read-out: Selectivity Index. The essentials: as §2
Data set [12] concerns Mycobacterium tuberculosis. In words: Antimycobacterial activity against multi-drug resistant Mycobacterium tuberculosis 9449/2007 after 21 days. The class given is functional. Conditions: 9449/2007, 504 h. The essentials: as §1
Data set [13] can be described thus: Selectivity index, ratio of IC50 for human A431 cells to MIC>99 for antimycobacterial activity against multi-drug resistant Mycobacterium tuberculosis 8666/2010 after 14 days. Conditions: read-out: Selectivity Index. The class given is toxicity.
Data set [14] in a line: Selectivity index, ratio of IC50 for human HepG2 cells to MIC>99 for antimycobacterial activity against multi-drug resistant Mycobacterium tuberculosis 234/2005 after 21 days. Conditions: read-out: Selectivity Index. It counts as toxicity. The method, boiled down:
as §2

The nature of data set [15]: Selectivity index, ratio of IC50 for human HepG2 cells to MIC>99 for antimycobacterial activity against multi-drug resistant Mycobacterium tuberculosis 234/2005 after 14 days. The class given is toxicity. Conditions: read-out: Selectivity Index. The method, boiled down: as §2
Data set [16] can be described thus: Selectivity index, ratio of IC50 for human A431 cells to MIC>99 for antimycobacterial activity against multi-drug resistant Mycobacterium tuberculosis 7357/1998 after 14 days. The class given is toxicity. The conditions noted are these: read-out: Selectivity Index.
Data set [17] deals with Mycobacterium tuberculosis. The data set can be described thus: Antimycobacterial activity against multi-drug resistant Mycobacterium tuberculosis 7357/1998 after 14 days. It counts as functional. Conditions: 7357/1998, 336 h. The essentials: as §1
Data set [18] in a line: Selectivity index, ratio of IC50 for human HepG2 cells to MIC>99 for antimycobacterial activity against multi-drug resistant Mycobacterium tuberculosis Praha 1 after 14 days. It counts as toxicity. The conditions noted are these: read-out: Selectivity Index. The essentials: as §2
Data set [19] is described as follows: Selectivity index, ratio of IC50 for human HepG2 cells to MIC>99 for antimycobacterial activity against multi-drug resistant Mycobacterium tuberculosis 8666/2010 after 14 days. Conditions: read-out: Selectivity Index. The class given is toxicity. The essentials: as §2
The subject of data set [20] is Mycobacterium tuberculosis. In words: Antimycobacterial activity against multi-drug resistant Mycobacterium tuberculosis 8666/2010 after 21 days. It counts as functional. Conditions: 8666/2010, 504 h. The essentials:
as §1

Data set [21] can be described thus: Selectivity index, ratio of IC50 for human A431 cells to MIC>99 for antimycobacterial activity against multi-drug resistant Mycobacterium tuberculosis 9449/2007 after 21 days. It counts as toxicity. The conditions noted are these: read-out: Selectivity Index.
Data set [22] relates to Mycobacterium tuberculosis. In words: microbe, parasite or virus in culture. The conditions noted are these: 234/2005, 336 h.
A short description of data set [23]: Selectivity index, ratio of IC50 for human A431 cells to MIC>99 for antimycobacterial activity against multi-drug resistant Mycobacterium tuberculosis Praha 1 after 14 days. The class given is toxicity. Conditions: read-out: Selectivity Index.
Data set [24] is described as follows: Selectivity index, ratio of IC50 for human A431 cells to MIC>99 for antimycobacterial activity against multi-drug resistant Mycobacterium tuberculosis 7357/1998 after 21 days. The class given is toxicity. Conditions: read-out: Selectivity Index.
Data set [25] in a line: Selectivity index, ratio of IC50 for human A431 cells to MIC>99 for antimycobacterial activity against multi-drug resistant Mycobacterium tuberculosis 9449/2007 after 14 days. The class given is toxicity. The conditions noted are these: read-out: Selectivity Index.
Data set [26] can be described thus: Selectivity index, ratio of IC50 for human HepG2 cells to MIC>99 for antimycobacterial activity against multi-drug resistant Mycobacterium tuberculosis 9449/2007 after 14 days. The class given is toxicity. Conditions: read-out: Selectivity Index. The essentials:
as §2

For data set [27], the system named is Mycobacterium tuberculosis. The data set can be described thus: Antimycobacterial activity against multi-drug resistant Mycobacterium tuberculosis 7357/1998 after 21 days. The conditions noted are these: 7357/1998, 504 h. It counts as functional. The method, boiled down:
as §1

Data set [28] can be described thus: Selectivity index, ratio of IC50 for human HepG2 cells to MIC>99 for antimycobacterial activity against multi-drug resistant Mycobacterium tuberculosis 7357/1998 after 14 days. The class given is toxicity. The conditions noted are these: read-out: Selectivity Index. The method, boiled down:
as §2

The nature of data set [29]: Selectivity index, ratio of IC50 for human HepG2 cells to MIC>99 for antimycobacterial activity against multi-drug resistant Mycobacterium tuberculosis Praha 4 after 21 days. The class given is toxicity. Conditions: read-out: Selectivity Index. The essentials:
as §2

Data set [30] is described as follows: Selectivity index, ratio of IC50 for human A431 cells to MIC>99 for antimycobacterial activity against multi-drug resistant Mycobacterium tuberculosis Praha 4 after 21 days. It counts as toxicity. The conditions noted are these: read-out: Selectivity Index. The method, boiled down: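 SI from A431 IC50 and M. tuberculosis MIC. A431 cells: DMEM + 10% FBS, seeded 10,000/well, treated after 24 h for 48 h, 0.1% DMSO (100%) and 10% SDS (0%) controls, MTS absorbance at 490 nm.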

For data set [31], the system named is Mycobacterium tuberculosis. The data set can be described thus: Antimycobacterial activity against multi-drug resistant Mycobacterium tuberculosis 234/2005 after 21 days. It counts as functional. Conditions: 234/2005, 504 h. The method, boiled down: as §1
A short description of data set [32]: Selectivity index, ratio of IC50 for human HepG2 cells to MIC>99 for antimycobacterial activity against multi-drug resistant Mycobacterium tuberculosis 8666/2010 after 21 days. The class given is toxicity. Conditions: read-out: Selectivity Index. The essentials:
as §2

Data set [33] can be described thus: Selectivity index, ratio of IC50 for human A431 cells to MIC>99 for antimycobacterial activity against multi-drug resistant Mycobacterium tuberculosis 234/2005 after 14 days. Conditions: read-out: Selectivity Index. It counts as toxicity.
The subject of data set [34] is Mycobacterium tuberculosis. In words: Antimycobacterial activity against multi-drug resistant Mycobacterium tuberculosis 9449/2007 after 14 days. The class given is functional. The conditions noted are these: 9449/2007, 336 h. The method, boiled down: as §1
Data set [35] can be described thus: Selectivity index, ratio of IC50 for human A431 cells to MIC>99 for antimycobacterial activity against multi-drug resistant Mycobacterium tuberculosis 8666/2010 after 21 days. It counts as toxicity. The conditions noted are these: read-out: Selectivity Index.
Data set [36] can be described thus: Selectivity index, ratio of IC50 for human A431 cells to MIC>99 for antimycobacterial activity against multi-drug resistant Mycobacterium tuberculosis Praha 4 after 14 days. The conditions noted are these: read-out: Selectivity Index. It counts as toxicity.

Each structure is given as a SMILES string. Values after ≈ are worked out from the molar mass of the structure shown.

As for `O=[N+]([O-])c1cc(-c2nnc(SCc3ccccc3)n2Cc2ccccc2)cc(C(F)(F)F)c1`, the MIC99 in data set [1], in [2], in data set [6], in data set [8], in data set [10] and in [12] was 0.06 µM (≈ 0.0282 µg/mL) each time. Also, the MIC99 in [17] was 0.06 µM (≈ 0.0282 µg/mL); in data set [20], 0.125 µM (≈ 0.0588 µg/mL); in data set [22], 0.06 µM (≈ 0.0282 µg/mL); in [27], 0.06 µM (≈ 0.0282 µg/mL); in data set [31], 0.06 µM (≈ 0.0282 µg/mL); in data set [34], 0.125 µM (≈ 0.0588 µg/mL). Besides, the selectivity ratio at 504 h in data set [3], in data set [4], in data set [5], in [7], in [9] and in [14] was over 100 each time. The selectivity ratio at 504 h in data set [21], in data set [24], in [29], in data set [30], in data set [32] and in [35] was over 100 each time. The selectivity ratio at 336 h in data set [11], in [13], in data set [15], in data set [16], in [18] and in data set [19] was over 100 in each case. Moreover, the selectivity ratio at 336 h in data set [23], in [25], in data set [26], in [28], in data set [33] and in data set [36] was over 100 in each case.

`Cn1c(SCc2ccc(Cl)c(Cl)c2)nnc1-c1cc([N+](=O)[O-])cc([N+](=O)[O-])c1`: the MIC99 in data set [1], in data set [2], in [6], in [8], in [10] and in [12] was 0.06 µM (≈ 0.0264 µg/mL) in each case. Moreover, the MIC99 in [17], in data set [20], in [22], in data set [27], in data set [31] and in [34] was 0.06 µM (≈ 0.0264 µg/mL) throughout.

`COc1ccc(CSc2nnc(-c3cc([N+](=O)[O-])cc(C(F)(F)F)c3)n2Cc2ccccc2)cc1`: the MIC99 in [1], in data set [2], in [6], in data set [8], in data set [10] and in data set [12] was 0.5 µM (≈ 0.25 µg/mL) in each case. Moreover, the MIC99 in data set [17] worked out at 0.5 µM (≈ 0.25 µg/mL); in data set [20], 0.5 µM (≈ 0.25 µg/mL); in data set [22], 1 µM (≈ 0.501 µg/mL); in data set [27], 0.5 µM (≈ 0.25 µg/mL); in data set [31] it was 2 µM (≈ 1 µg/mL); in data set [34], 0.5 µM (≈ 0.25 µg/mL).

On to `O=[N+]([O-])c1cc(-c2nnc(SCc3ccc(Cl)c(Cl)c3)n2Cc2ccccc2)cc([N+](=O)[O-])c1`, for which the MIC99 in data set [1] is 0.125 µM (≈ 0.0645 µg/mL); in [2], 0.125 µM (≈ 0.0645 µg/mL); in [6], 0.25 µM (≈ 0.129 µg/mL); in [8], 0.25 µM (≈ 0.129 µg/mL); in data set [10], 0.25 µM (≈ 0.129 µg/mL); in data set [12], 0.25 µM (≈ 0.129 µg/mL). Further, the MIC99 in data set [17], in data set [20], in [22], in data set [27], in data set [31] and in [34] was 0.25 µM (≈ 0.129 µg/mL) throughout.
